# Most compounds without a hit are left out; they make up all but 2.7% or so of the library.
# HIV Env fusion – HIV envelope-mediated fusion inhibition; HeLa-JRFL Env/CEM21 cell fusion, luciferase; inhibition, % at 12.3 µM; 360,000 compounds, 1.1% hits; AID 651610;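 active = mean replicate inhibition score of at least 50 and every replicate individually at or above 50; inconclusive = only one of the two criteria met; inactive = mean below 50 and not all replicates reaching 50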;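 also: 0% = plate neutral controls and 100% = maraviroc near 300 nM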
# E-sel inducer – E-selectin induction on HUVECs; P16581; HUVEC E-selectin immunofluorescence imaging; normalized: neutral wells 0, TNF-alpha wells 100; activation, % at 7.58 µM; 260,000 compounds, 0.37% hits;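 active = mean E-selectin-positive cell signal at least 10% of the positive control, reached in at least 60% of replicates, without over 20% cell loss; inconclusive = no rule given, readout overlaps actives, possibly toxicity-flagged; inactive = the rest, including those meeting only one limit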
#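 Material: HUVEC primary endothelial cells; Amount: 3,000 cells per well; Dosing: single concentration; Medium: EGM-2 growth medium on 0.1% gelatin-coated wells; Read-out basis: percent E-selectin-positive cells; Signal: immunofluorescence imaging; Control set: TNF-alpha, DMSO.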
# CFTR F508del cor – CFTR F508del correction in bronchial cells; CFBE cells, YFP halide quenching; stimulated with forskolin plus potentiator P3; % fluorescence drop versus neutral controls; activity (quench increase), % at 7.58 µM; 350,000 compounds, 0.36% hits;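 active = mean added fluorescence quench of at least 8% versus neutral control, with both replicates also reaching 8%; inconclusive = only one of the mean or replicate conditions met; inactive = mean below 8% and not both replicates reaching 8%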;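 also: cells transiently co-express mutant CFTR-F508del with the halide-sensitive YFP; corrector assay measuring rescue of mutant channel to the surface after 24 h compound exposure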
# S100A4 inh HTS – inhibitors of human S100A4 binding to myosin IIA peptide; P26447; S100A4/TAMRA-MyoIIA peptide fluorescence polarization; inhibition, % at 10.7 µM; 360,000 compounds, 0.14% hits;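 active = mean inhibition of at least 70% across replicates, with every replicate also reaching that level; inconclusive = mean inhibition reaches 70% but some replicates fall short; inactive = mean inhibition below 70%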
# Target sequence (P26447 whole entry, looked up): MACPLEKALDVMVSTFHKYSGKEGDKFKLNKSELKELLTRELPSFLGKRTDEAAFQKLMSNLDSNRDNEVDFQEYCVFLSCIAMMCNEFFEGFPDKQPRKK
#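 Material: human S100A4 monomer with TAMRA-labelled myosin IIA peptide; buffer or medium: HEPES pH 7.2 with CaCl2, KCl, NaCl, DTT, Triton; compound dosing: one concentration per compound; schedule: 5 min incubation before reading; benchmarks: neutral control DMSO, positive control TFP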
# FGF22 binding – FGF22 (human) thermal shift binding; Q9HCT0; recombinant FGF22 thermal shift, SYPRO orange fluorescence; percent of sucrose octasulfate shift, DMSO zero; activity (Tm shift, normalised), % at 9.99 µM; 340,000 compounds, 1.5% hits; AID 651658;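 active = mean Tm shift, scaled 0 neutral to 100 positive control, at about 1.3% or above, every replicate too, limit read from the data; inconclusive = no clear call, values can overlap the other calls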
# Target sequence (Q9HCT0 whole entry, looked up): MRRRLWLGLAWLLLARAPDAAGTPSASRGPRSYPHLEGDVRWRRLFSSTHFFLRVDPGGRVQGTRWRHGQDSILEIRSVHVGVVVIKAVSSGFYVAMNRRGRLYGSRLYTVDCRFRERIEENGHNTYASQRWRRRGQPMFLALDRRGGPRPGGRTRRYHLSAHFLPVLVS
# Starred values were filed as active, the others as inactive; ? = inconclusive; . = no result shown; ! = a repeat was not active; [ ] = dose if it differs, or a comment.
SMILES,HIV Env fusion,E-sel inducer,CFTR F508del cor,S100A4 inh HTS,FGF22 binding
C[C@@H]1CN([C@H](C)CO)C(=O)CCCn2cc(nn2)CO[C@@H]1CN(C)C(=O)Nc1cccc(C(F)(F)F)c1,.,0,1,.,.
COc1ccc(C)cc1NC(=O)COC(=O)C1COc2ccccc2O1 (configuration not stated),-7,.,-1,1,0
Cc1ccc2c(c1)c1c(n2CC(O)CN2CCCCCC2)CCCC1 (configuration not stated),7,0,5,-1,0
c1ccc2c(-c3cccc4nccn34)cncc2c1,55*,0,0,-9,0
NC(=N\N=Cc1ccccc1)/C(N)=N/N=Cc1ccccc1,-97,0,-4,0,44*
COc1ccccc1NC(=O)COC(=O)c1ccc(S(=O)(=O)N2CCCCCC2)cc1,-4,0,-1,8,43*
CC(C)NC(=O)N(C)C[C@@H]1Oc2ccc(NC(=O)C3CC3)cc2CC(=O)N([C@@H](C)CO)C[C@@H]1C,59*[16.7 µM],.,-1,7,0
CC(C)Cn1c(N)c(C(=O)CSc2ccc3c(c2)OCCO3)c(=O)n(C)c1=O,98*,.,.,.,.
COc1ccc2c3c([nH]c2c1)[C@H](CO)N(C(C)=O)CC31CN(C(=O)Nc2c(C)noc2C)C1,.,0,0,.,0
C[C@@H]1CN([C@H](C)CO)C(=O)c2cc(NC(=O)C3CC3)ccc2O[C@@H]1CN(C)C(=O)Nc1ccc2c(c1)OCO2,6[16.7 µM],0,-1,103*,-1
O=C(OCC(=O)c1c[nH]c2ccccc12)c1cc(Br)ccc1O,6,14,0,-2,43*
CO[C@H]1CC[C@H]2CCOc3ccc(C#N)cc3C(=O)N(C)C[C@H](OC)[C@@H](C)C(=O)N(C)C[C@H]1O2,-12[16.7 µM],0,.,7,0
O=C(O)C[C@H]1C=C[C@H](NC(=O)Nc2ccccc2)[C@@H](CO)O1,3[16.7 µM],0,-2,-1,0
Cc1[nH]nc2c1C1(C(=O)N(Cc3ccc(Cl)cc3)c3ccccc31)C(C#N)=C(N)O2 (configuration not stated),85*,.,.,.,.
CCCNC(=O)Nc1ccc2c(c1)OC[C@H](C)N(CCC(F)(F)F)C[C@H](C)[C@H](OC)CN(C)C2=O,-54[16.7 µM],-1,5,38,0
CCCCc1nc(Cl)c(CO)n1Cc1ccc(-c2ccccc2-c2nn[nH]n2)cc1,-3,0,8.1*,-1,0
C[C@H](CO)N1C[C@H](C)[C@@H](CN(C)C(=O)Nc2cccc3ccccc23)Oc2ccc(NC(=O)Cn3cnnn3)cc2CC1=O,.,-1,-1,-1,.
C[C@H](CO)N1C[C@H](C)[C@H](CN(C)C(=O)C2CCCCC2)OCCCC[C@H](C)Oc2ccc(NC(=O)Nc3ccccc3)cc2C1=O,60*[16.7 µM],.,-1,4,0
C[C@@H]1CN([C@@H](C)CO)S(=O)(=O)c2ccc(-c3ccccc3)cc2O[C@H]1CN(C)Cc1cccc(F)c1,52[16.7 µM],0,1,143*,0
CS(=O)(=O)N1CCN=C1SCc1ccc(Br)cc1,3,-1,0,0,0
O=C(C[C@H]1CC[C@H]2[C@@H](COC[C@H](O)CN2C(=O)Cc2ccccc2)O1)NC1CCC1,.,0,4,-19,0
COc1ccc(-c2noc(CCCC(=O)N3CCN(c4cc(C)ccc4C)CC3)n2)cc1,.,0,4,-2,0
CCOC(=O)c1cnc2ccc(OCC)cc2c1NCc1ccccc1OC,95*,.,.,.,.
C[C@@H]1CN([C@H](C)CO)S(=O)(=O)c2ccc(-c3ccc(F)cc3)cc2O[C@H]1CN(C)C(=O)Nc1ccc(F)cc1,-4[16.7 µM],0,0,.,.
C[C@H](CO)N1C[C@H](C)[C@@H](CN(C)C(=O)c2cccc(F)c2)Oc2ncc(-c3cccnc3)cc2C1=O,-12[16.7 µM],0,-2,3,0
SMILES,HIV Env fusion,E-sel inducer,CFTR F508del cor,S100A4 inh HTS,FGF22 binding
C[C@H]1CN([C@@H](C)CO)C(=O)c2cc(NC(=O)CCCN(C)C)ccc2O[C@H]1CN(C)Cc1ccc(Oc2ccccc2)cc1,1[16.7 µM],2,0,0,.
Cc1ccc(C)c(CS(=O)(=O)c2cn(CC(=O)N3CCCCC3)c3ccccc23)c1,30,.,.,.,.
Cc1occc1C(=O)N/N=C/C1=C(N2CCOCC2)C(=C/c2ccc(Cl)cc2Cl)/CC1,.,1,2,2,43*
O=C1c2ccc3c4c(ccc(c24)C(=O)N1CCCCO)C(=O)N(CCCCO)C3=O,-2,0,18*,9,0
CCCCNC(=S)N1CCn2cccc2C1c1ccc(F)cc1 (configuration not stated),58*,.,2,-2,0
CCCNC(=O)C[C@H]1CC[C@H]2[C@H](COc3ccc(NS(=O)(=O)c4ccccc4C)cc3C(=O)N2C)O1,-20[16.7 µM],0,-3,-5,.
COc1ccc2c3c(n(C)c2c1)[C@@H](CO)N(C(=O)C1CC1)CC31CCN(Cc2cccc(F)c2)CC1,.,0,6,10,.
O=C(CCCn1c(=O)c2ccccc2n(CC(=O)N2CCN(c3ccccc3)CC2)c1=O)NCc1ccco1,17,43*,2,0,0
O=C(CN(Cc1ccccc1)S(=O)(=O)c1ccc(F)cc1)NCCC1=CCCCC1,109*,.,.,.,.
CCCN1CCN(C(=O)Cn2nc(CC)n3c(cc4sccc43)c2=O)CC1,4,0,-1,7,44*
C[C@@H]1CN([C@H](C)CO)C(=O)c2cc(NS(=O)(=O)c3ccc(Cl)cc3)ccc2O[C@@H](C)CCCCO[C@H]1CN(C)C(=O)C1CCCCC1,-74[16.7 µM],0,0,-10,0
COC(=O)C1=C(C)N(Cc2ccccc2)C(=NCCc2ccccn2)N[C@H]1c1cccc(C(F)(F)F)c1,80*,0,1,-2,0
C[C@H](CO)N1C[C@H](C)[C@@H](CN(C)Cc2ccc(C(F)(F)F)cc2)OCCCC[C@H](C)Oc2ccc(NS(=O)(=O)c3ccc(Cl)cc3)cc2C1=O,55*[16.7 µM],0,0,-11,-1
Cc1ccc(S(=O)(=O)Nc2cccc3c2O[C@H](CN(C)S(=O)(=O)c2ccc(Cl)cc2)[C@H](C)CN([C@H](C)CO)C3=O)cc1,.,0,0,1,0
CC(C)CC#Cc1cnc2c(c1)C(=O)N([C@@H](C)CO)C[C@@H](C)[C@H](CN(C)Cc1ccccn1)O2,-2[16.7 µM],0,-2,-1,0
O=C([C@@H]1[C@@H](CO)[C@@H]2Cn3c(ccc(-c4ccccc4)c3=O)[C@@H]2N1Cc1cocn1)N1CCCCC1,.,0,0,-1,0
O=C(Nc1ccccc1N1CCCC1)c1cc(Cl)ccc1Cl,9,.,0,-5,45*
CC(C)=N/N=c1\scc(C)n1Cc1ccco1,-5,2,2,-13,43*
CC(C)(C)[S@](=O)N1Cc2cc(C(=O)NCCN3CCCCC3)nc(-c3cccc(-c4cccc(C#N)c4)c3)c2[C@@H]1CCO,14[16.7 µM],0,2,-25,0
CCOC(=O)CN1CCCc2nc(C)c(C)cc21,84*,0,4,3,0
O=C(c1ccccn1)N1CC2(C1)[C@@H](c1ccccc1)[C@@H](CO)N2Cc1ccc(Cl)cc1,.,0,-4,10,0
CCCN(C)C[C@H]1Oc2ncc(-c3ccccc3F)cc2C(=O)N([C@@H](C)CO)C[C@H]1C,24[16.7 µM],0,-6,5,-1

# Screening results: PubChem, Broad Institute
